Measured values collected from several papers.
Target: Vascular endothelial growth factor receptor 1 (FLT1, Homo sapiens, UniProt P17948)
Residues used in one study (P17948 827-1158, limits assumed): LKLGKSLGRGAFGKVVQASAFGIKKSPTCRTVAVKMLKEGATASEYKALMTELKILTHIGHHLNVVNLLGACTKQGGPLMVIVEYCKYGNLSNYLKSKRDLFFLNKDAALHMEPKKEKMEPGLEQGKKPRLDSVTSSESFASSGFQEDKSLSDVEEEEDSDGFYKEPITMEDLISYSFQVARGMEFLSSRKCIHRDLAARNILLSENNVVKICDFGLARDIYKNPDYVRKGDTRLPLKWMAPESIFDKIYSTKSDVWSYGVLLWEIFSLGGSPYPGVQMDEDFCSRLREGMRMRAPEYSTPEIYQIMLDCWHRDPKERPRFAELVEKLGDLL

| Structure (SMILES) | read-out | mode | method | measurement | value |
| --- | --- | --- | --- | --- | --- |
| Cc1ccc(C(=O)Nc2ccc(Oc3cc4cnn(C)c4cc3-c3cn[nH]c3)c(F)c2)c(=O)n1-c1ccc(F)cc1 | enzyme activity in cells | inhibitor | – | IC50 | > 1000 nM |
| Cc1ccc(NC(=O)c2ccc(C)c(C(F)(F)F)c2)cc1C#Cc1nn(C2CCC(O)CC2)c2ncnc(N)c12 (centres unmarked) | enzyme activity | inhibitor | radiometric | IC50 | 15 nM |
| CC(C)(C)n1nc(-c2ccc3nc(OC4CC4)ccc3c2)c(C(N)=O)c1N | cell-free assay | – | – | IC50 | 8380 nM |
| C=CC(=O)Nc1cccc(CN2C(=O)N(c3c(Cl)c(OC)cc(OC)c3Cl)Cc3cnc(NCCCCN(CC)CC)nc32)c1 | binding | – | competition with immobilised ligand | Kd | 32 nM |
| CC(C)(C)n1nc(-c2cnc3cc(OC4CC4)ccc3c2)c(C(N)=O)c1N | cell-free assay | – | – | IC50 | > 10000 nM |
| Cc1cnc(-c2ccc(-c3ccc(NC(=O)Nc4c(F)cc(F)cc4F)cc3F)c3c2C(=O)NC3)[nH]1 | binding | – | competition with immobilised ligand | Kd | 13 nM |
| CNC(=O)c1cc2c(Oc3ccc(NC(=O)C4(C(=O)Nc5ccc(F)cc5)CC4)cc3)ccnc2cc1OC | enzyme activity | inhibitor | radiometric | IC50 | 13 nM |
| COc1ccc2c(Oc3ccc4c(C(=O)Nc5ccccc5N)cccc4c3)ccnc2c1 | enzyme activity | inhibitor | – | IC50 | 8 nM |
